Assay results published in ChEMBL document CHEMBL5303300, “EUbOPEN Chemogenomics Library - Multiplex” (2023).
Several values for one entry are separate records, joined by “and”; a condition that tells them apart may be missing. Identical values can stand only once.

Assays:
Fibroblast = assay: Multiplex assay against human fibroblast; type: toxicity, cell-based; conditions: number of replicates 2
How it was run: (§1)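 Tubulin, mitochondrial-mass and membrane-permeability phenotypes are per cents of healthy-nucleus cells. Cells were gated by CellPathfinder machine learning into Hoechst high-intensity objects or normal cells, normal cells into healthy, pyknosed or fragmented nuclei, and pyknosed cells into mitotic or apoptotic. Before that, live cells stained at seeding with Hoechst33342, BioTracker Green Microtubule Cytoskeleton Dye, MitoTracker Red and Annexin V Alexa Fluor 680 were imaged on a CQ1 microscope at 37°C and 5% CO2 after compound addition.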

U2OS = assay: Multiplex assay against U2OS; type: toxicity, cell-based; conditions: human, number of replicates 2; how it was run: as §1
[1] = 12 h, 10 µM, compound concentration 10 uM
[2] = 24 h, 1 µM, compound concentration 1 uM
[3] = 24 h, 10 µM, compound concentration 10 uM
[4] = 48 h, 1 µM, compound concentration 1 uM
[5] = 48 h, 10 µM, compound concentration 10 uM
[6] = 12 h, 1 µM, compound concentration 1 uM

`CN1CCc2cc(Nc3ncc(C(F)(F)F)c(NCc4cc[nH]n4)n3)ccc2C1` was tested, and the “Population Pyknosed Nuclei (%)” value (Fibroblast; [1]) was 20% and 11%, the “Population Tubulin-Different-Phenotype (%)” value (Fibroblast; [1]) was 16% and 18% and the “Total Cell Count” value (Fibroblast; [1]) was 180 and 262. For the same molecule, the “Population Apoptotic (%)” value (Fibroblast; [2]) was 84% and 80%, the “Population Fragmented Nuclei (%)” value (Fibroblast; [2]) was 15% and the “Population Healthy Nuclei (%)” value (Fibroblast; [2]) was 40% and 50%. The “Population Hoechst High Intensity Objects (%)” value (Fibroblast; [2]) was 0%, the “Population Membrane Permeable-Phenotype (%)” value (Fibroblast; [2]) was 3% and 12% and the “Population Mitochondria Different-Phenotype (%)” value (Fibroblast; [2]) was 0%. For the same molecule, the “Population Mitotic Cells (%)” value (Fibroblast; [2]) was 15% and 20%, the “Population Normal (%)” value (Fibroblast; [2]) was 100% and 99% and the “Population Pyknosed Nuclei (%)” value (Fibroblast; [2]) was 43% and 34%. For the same molecule, the “Population Tubulin-Different-Phenotype (%)” value (Fibroblast; [2]) was 3%, the “Total Cell Count” value (Fibroblast; [2]) was 133 and 161 and the “Population Apoptotic (%)” value (Fibroblast; [3]) was 61% and 84%. The “Population Fragmented Nuclei (%)” value (Fibroblast; [3]) was 26% and 20%, the “Population Healthy Nuclei (%)” value (Fibroblast; [3]) was 56% and 61% and the “Population Hoechst High Intensity Objects (%)” value (Fibroblast; [3]) was 0%. The “Population Membrane Permeable-Phenotype (%)” value (Fibroblast; [3]) was 9% and 12%, the “Population Mitochondria Different-Phenotype (%)” value (Fibroblast; [3]) was 3% and 1% and the “Population Mitotic Cells (%)” value (Fibroblast; [3]) was 38% and 15%. The “Population Normal (%)” value (Fibroblast; [3]) was 100% and 99%, the “Population Pyknosed Nuclei (%)” value (Fibroblast; [3]) was 16% and 17% and the “Population Tubulin-Different-Phenotype (%)” value (Fibroblast; [3]) was 17% and 19%. The “Total Cell Count” value (Fibroblast; [3]) was 185 and 253, the “Population Apoptotic (%)” value (Fibroblast; [4]) was 88% and 72% and the “Population Fragmented Nuclei (%)” value (Fibroblast; [4]) was 24% and 15%. For the same molecule, the “Population Healthy Nuclei (%)” value (Fibroblast; [4]) was 40% and 67%, the “Population Hoechst High Intensity Objects (%)” value (Fibroblast; [4]) was 0% and the “Population Membrane Permeable-Phenotype (%)” value (Fibroblast; [4]) was 8% and 14%. For the same molecule, the “Population Mitochondria Different-Phenotype (%)” value (Fibroblast; [4]) was 0%, the “Population Mitotic Cells (%)” value (Fibroblast; [4]) was 11% and 27% and the “Population Normal (%)” value (Fibroblast; [4]) was 100% and 99%. The “Population Pyknosed Nuclei (%)” value (Fibroblast; [4]) was 35% and 16%, the “Population Tubulin-Different-Phenotype (%)” value (Fibroblast; [4]) was 10% and 12% and the “Total Cell Count” value (Fibroblast; [4]) was 122 and 133. For the same molecule, the “Population Apoptotic (%)” value (Fibroblast; [5]) was 65% and 59%, the “Population Fragmented Nuclei (%)” value (Fibroblast; [5]) was 26% and 22% and the “Population Healthy Nuclei (%)” value (Fibroblast; [5]) was 51% and 57%. The “Population Hoechst High Intensity Objects (%)” value (Fibroblast; [5]) was 0%, the “Population Membrane Permeable-Phenotype (%)” value (Fibroblast; [5]) was 5% and 9% and the “Population Mitochondria Different-Phenotype (%)” value (Fibroblast; [5]) was 1% and 0%. For the same molecule, the “Population Mitotic Cells (%)” value (Fibroblast; [5]) was 34% and 40%, the “Population Normal (%)” value (Fibroblast; [5]) was 100% and the “Population Pyknosed Nuclei (%)” value (Fibroblast; [5]) was 22% and 19%. The “Population Tubulin-Different-Phenotype (%)” value (Fibroblast; [5]) was 14% and 19%, the “Total Cell Count” value (Fibroblast; [5]) was 184 and 251 and the “Population Hoechst High Intensity Objects (%)” value (U2OS; [6]) was 0%. For the same molecule, the “Population Membrane Permeable-Phenotype (%)” value (U2OS; [6]) was 0% and 4%, the “Population Mitochondria Different-Phenotype (%)” value (U2OS; [6]) was 0% and 1% and the “Population Mitotic Cells (%)” value (U2OS; [6]) was 0% and 12%. For the same molecule, the “Population Normal (%)” value (U2OS; [6]) was 100%, the “Population Healthy Nuclei (%)” value (U2OS; [1]) was 33% and 57% and the “Population Hoechst High Intensity Objects (%)” value (U2OS; [1]) was 0%. The “Population Membrane Permeable-Phenotype (%)” value (U2OS; [1]) was 0% and 7%, the “Population Mitochondria Different-Phenotype (%)” value (U2OS; [1]) was 0% and 5% and the “Population Normal (%)” value (U2OS; [1]) was 100%. For the same molecule, the “Population Pyknosed Nuclei (%)” value (U2OS; [1]) was 16% and 27%, the “Population Tubulin-Different-Phenotype (%)” value (U2OS; [1]) was 50% and 41% and the “Population Hoechst High Intensity Objects (%)” value (U2OS; [2]) was 0%. For the same molecule, the “Population Membrane Permeable-Phenotype (%)” value (U2OS; [2]) was 0% and 6%, the “Population Mitochondria Different-Phenotype (%)” value (U2OS; [2]) was 0% and 4% and the “Population Mitotic Cells (%)” value (U2OS; [2]) was 0% and 8%. The “Population Normal (%)” value (U2OS; [2]) was 100% and 99%, the “Population Apoptotic (%)” value (U2OS; [3]) was 71% and 80% and the “Population Healthy Nuclei (%)” value (U2OS; [3]) was 15% and 45%. The “Population Hoechst High Intensity Objects (%)” value (U2OS; [3]) was 0% and 1%, the “Population Membrane Permeable-Phenotype (%)” value (U2OS; [3]) was 20% and 15% and the “Population Mitochondria Different-Phenotype (%)” value (U2OS; [3]) was 20% and 8%. The “Population Mitotic Cells (%)” value (U2OS; [3]) was 28% and 19%, the “Population Normal (%)” value (U2OS; [3]) was 100% and 98% and the “Population Pyknosed Nuclei (%)” value (U2OS; [3]) was 21% and 42%. The “Population Tubulin-Different-Phenotype (%)” value (U2OS; [3]) was 60%, the “Population Healthy Nuclei (%)” value (U2OS; [4]) was 0% and 21% and the “Population Hoechst High Intensity Objects (%)” value (U2OS; [4]) was 0% and 1%. The “Population Mitochondria Different-Phenotype (%)” value (U2OS; [4]) was 0% and 22%, the “Population Mitotic Cells (%)” value (U2OS; [4]) was 0% and the “Population Normal (%)” value (U2OS; [4]) was 100% and 98%. For the same molecule, the “Population Apoptotic (%)” value (U2OS; [5]) was 93% and 88%, the “Population Healthy Nuclei (%)” value (U2OS; [5]) was 16% and 15% and the “Population Hoechst High Intensity Objects (%)” value (U2OS; [5]) was 1% and 0%. The “Population Mitotic Cells (%)” value (U2OS; [5]) was 6% and 11%, the “Population Normal (%)” value (U2OS; [5]) was 98% and 100% and the “Population Pyknosed Nuclei (%)” value (U2OS; [5]) was 68% and 23%. The “Population Tubulin-Different-Phenotype (%)” value (U2OS; [5]) was 80% and 66%.
